Data set [1] can be described thus: Stability of the compound in Sprague-Dawley rat plasma by LC-MS/MS analysis. Type of data set: ADME, cell-free. The method in brief:
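Compounds were incubated in plasma from adult male SD rats at 37 °C for up to 72 h. Samples at each time point underwent solid-phase extraction and LC-MS/MS analysis to follow degradation and derive half-life.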

Data set [2] deals with Rattus norvegicus. The data set is described as follows: Antidiabetic activity in Sprague-Dawley rat assessed as blood glucose level at 25 nmol/kg, ip treated 30 mins prior to glucose challenge measured at 15 mins interval for 180 mins by OGTT (reference value: 13.8 +/- 1.31 nmol/L). Type of data set: functional.
Data set [3] relates to Rattus norvegicus. The data set is described as follows: Antidiabetic activity in Sprague-Dawley rat assessed as reduction in blood glucose AUC at 25 nmol/kg, ip treated 30 mins prior to glucose challenge measured at 15 mins interval for 180 mins by OGTT. Type of data set: functional, organism-based.
Data set [4] concerns Rattus norvegicus. The data set is described as follows: Antidiabetic activity in Sprague-Dawley rat assessed as time required to increase in plasma insulin level at 25 nmol/kg, ip treated 30 mins prior to glucose challenge by ELISA. Type of data set: functional. The method in brief: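 Male SD rats (200–250 g), fasted 12 h, n = 6/group, received 25 nmol/kg i.p. or saline 30 min before an oral glucose load (10 g/kg, set as 0 min). EDTA plasma insulin was measured by rat insulin ELISA.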

In data set [5] the test system is Mus musculus. The data set is described as follows: Hypoglycemic activity in STZ-induced diabetic Kunming mouse model assessed as time required to reduce blood glucose level of […] at 25 nmol/kg, ip administered as single dose. In kind it is functional. The method in brief: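 Non-fasted STZ-diabetic Kunming mice with free access to food and water received a single i.p. injection (25 or 150 nmol/kg) or saline; n = 6/group. Blood glucose was followed over time.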

Data set [6] deals with Mus musculus. The data set is described as follows: Hypoglycemic activity in STZ-induced diabetic Kunming mouse model assessed as time required to reduce blood glucose level of […] at 150 nmol/kg, ip administered as single dose. Type of data set: functional. The method in brief: (§1)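 Non-fasted STZ-diabetic Kunming mice with free access to food and water received a single i.p. injection (25 or 150 nmol/kg) or saline; n = 6/group. Blood glucose was followed over time. Euglycemic duration was defined as time below 8.35 mmol/L, and glucose AUC0–36h was calculated.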

For data set [7], the system named is Mus musculus. The data set is described as follows: Hypoglycemic activity in STZ-induced diabetic Kunming mouse model assessed as reduction in glucose AUC (0 to 36 hrs) at 150 nmol/kg, ip administered as single dose. In kind it is functional, organism-based. The method in brief:
as §1

For data set [8], the system named is INS1. The data set is described as follows: Cytoprotective activity against STZ-induced oxidative stress in rat INS-1 cells assessed as cell death at 10 to 100 nM after 24 hrs by MTT assay (reference value: 45%). Type of data set: functional.
The subject of data set [9] is INS1. Put plainly: Cytoprotective activity against H2O2-induced glucolipotoxicity in rat INS-1 cells assessed as reduction in apoptosis at 10 nM after 24 hrs by Annexin-V-FITC/propidium iodide staining based flow cytometric analysis. In kind it is functional, cell-based. The method in brief: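 INS-1 cells, about 5000/well, were seeded for 24 h, then exposed to glucolipotoxic medium, 50 µM H2O2 or 1 µM STZ, plus peptide at 10 nM, for 24 h. Apoptosis was analyzed by flow cytometry; triplicate, repeated three times.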

Data set [10] relates to Mus musculus. Put plainly: Antidiabetic activity in STZ-induced diabetic Kunming mouse model assessed as reduction in HbA1c level at 25 nmol/kg, ip administered once daily for 3 weeks measured at post last dose by Beckman coulter based method. Type of data set: functional, organism-based. The method in brief:
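STZ diabetes induced with 40 mg/kg/day i.p. for 5 consecutive days after overnight fasting. Mice with fasting glucose ≥11.1 mM were grouped by matched body weight and dosed 25 nmol/kg i.p. once daily for 3 weeks; saline served as control. Fasting plasma glucose was measured every five days, and HbA1c at day 24; n = 6/group.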

Data set [11] deals with Mus musculus. The data set is described as follows: Antidiabetic activity in C57BL/6 mouse assessed as reduction in blood glucose level at 25 nmol/kg, ip treated 30 mins prior to glucose challenge measured after 120 mins by IPGTT. In kind it is functional, organism-based. The method in brief: (§2)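 Male C57BL/6 mice, 6 weeks old, fasted overnight (12 h), n = 6/group; given 25 nmol/kg or saline i.p., then i.p. glucose challenge (2.0 g/kg) 30 min later, set as 0 h. Glucose challenges were repeated at 6 h intervals to mimic three meals a day. Blood glucose was followed and AUC calculated.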

Data set [12] concerns Mus musculus. The data set is described as follows: Antidiabetic activity in C57BL/6 mouse assessed as reduction in blood glucose AUC (0 to 120 mins) at 25 nmol/kg, ip treated 30 mins prior to glucose challenge by IPGTT. In kind it is functional, organism-based. The method in brief:
as §2

Data set [13] has as its system Mus musculus. The data set is described as follows: Antidiabetic activity in STZ-induced diabetic Kunming mouse model assessed as increase in islet beta-cell area 25 nmol/kg, ip administered once daily for 3 weeks measured post last dose by hematoxylin and eosin staining based assay. In kind it is functional, organism-based. The method in brief:
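STZ-diabetic mice were dosed 25 nmol/kg i.p. once daily; normal mice and saline-treated mice served as references. After 21 days the pancreas was fixed, sectioned at 5 µm and stained with H&E. Islet area was measured by manually tracing the islet perimeter; n = 6/group.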

For data set [14], the system named is Mus musculus. The data set is described as follows: Antidiabetic activity in STZ/diet-induced obese C57BL/6 mouse assessed as reduction in cumulative water intake at 25 nmol/kg, ip administered daily for 4 weeks measured daily during compound dosing relative to control. On the set-up: scale not given: the % may be the effect or the level left. Type of data set: functional. The method in brief:
(§3)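 Male C57BL/6J DIO mice on high-fat diet were treated for 4 weeks with saline as control; LFD-fed mice (n = 6/group) were used as normal reference. Water intake, food intake and body weight were recorded daily. Terminal serum leptin and adiponectin were measured by ELISA. TC, TG, HDL, LDL, ALT and AST were measured on a clinical chemistry analyzer.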

The test system of data set [15] is Mus musculus. The data set is described as follows: Antidiabetic activity in STZ/diet-induced obese C57BL/6 mouse assessed as reduction in cumulative food intake at 25 nmol/kg, ip administered daily for 4 weeks measured daily during compound dosing relative to control. In kind it is functional. More on the design: scale not given: the % may be the effect or the level left. The method in brief: as §3

Data set [16] deals with Mus musculus. Put plainly: Antidiabetic activity in STZ/diet-induced obese C57BL/6 mouse assessed as reduction in body weight gain at 25 nmol/kg, ip administered daily for 4 weeks measured daily during compound dosing. Type of data set: functional, organism-based. The method in brief: as §3
The test system of data set [17] is Mus musculus. Put plainly: Antidiabetic activity in STZ/diet-induced obese C57BL/6 mouse assessed as reduction in serum leptin level at 25 nmol/kg, ip administered daily for 4 weeks measured post last dose. In kind it is functional. The method in brief:
as §3

Data set [18] concerns Mus musculus. The data set is described as follows: Antidiabetic activity in STZ/diet-induced obese C57BL/6 mouse assessed as increase in serum adiponectin level at 25 nmol/kg, ip administered daily for 4 weeks measured post last dose. In kind it is functional, organism-based. The method in brief:
as §3

For data set [19], the system named is Mus musculus. Put plainly: Antidiabetic activity in STZ/diet-induced obese C57BL/6 mouse assessed as reduction in serum ALT level at 25 nmol/kg, ip administered daily for 4 weeks measured post last dose. In kind it is functional, organism-based. The method in brief: as §3
Data set [20] concerns Mus musculus. Put plainly: Antidiabetic activity in STZ/diet-induced obese C57BL/6 mouse assessed as reduction in serum AST level at 25 nmol/kg, ip administered daily for 4 weeks measured post last dose. Type of data set: functional, organism-based. The method in brief:
as §3

Data set [21] relates to Mus musculus. Put plainly: Antidiabetic activity in STZ/diet-induced obese C57BL/6 mouse assessed as reduction in serum total cholesterol level at 25 nmol/kg, ip administered daily for 4 weeks measured post last dose. Type of data set: functional, organism-based. The method in brief: as §3
Data set [22] concerns Mus musculus. The data set is described as follows: Antidiabetic activity in STZ/diet-induced obese C57BL/6 mouse assessed as reduction in ratio of LDL to HDL level at 25 nmol/kg, ip administered daily for 4 weeks measured post last dose. In kind it is functional, organism-based. The method in brief: as §3
Data set [23] deals with Mus musculus. Put plainly: Antidiabetic activity in STZ/diet-induced obese C57BL/6 mouse assessed as reduction in size of white adipocytes at 25 nmol/kg, ip administered daily for 4 weeks measured post last dose. In kind it is functional, organism-based.
Data set [24] concerns Mus musculus. Put plainly: Antidiabetic activity in STZ/diet-induced obese C57BL/6 mouse assessed as reduction in size of brown adipocytes at 25 nmol/kg, ip administered daily for 4 weeks measured post last dose. In kind it is functional, organism-based.

Molecules are shown by their SMILES. Calls of active or inactive are those of the source.

`CC[C@H](C)[C@H](NC(=O)[C@H](Cc1ccccc1)NC(=O)[C@H](CCC(=O)O)NC(=O)[C@H](CCCCN)NC(=O)[C@H](C)NC(=O)[C@H](C)NC(=O)[C@H](CCC(N)=O)NC(=O)CNC(=O)[C@H](CCC(=O)O)NC(=O)[C@H](CC(C)C)NC(=O)[C@H](Cc1ccc(O)cc1)NC(=O)[C@H](CO)NC(=O)[C@H](CO)NC(=O)[C@@H](NC(=O)[C@H](CC(=O)O)NC(=O)[C@H](CO)NC(=O)[C@@H](NC(=O)[C@H](Cc1ccccc1)NC(=O)[C@@H](NC(=O)CNC(=O)[C@H](CCC(=O)O)NC(=O)CNC(=O)[C@@H](N)Cc1cnc[nH]1)[C@@H](C)O)[C@@H](C)O)C(C)C)C(=O)N[C@@H](C)C(=O)N[C@@H](Cc1c[nH]c2ccccc12)C(=O)N[C@@H](CC(C)C)C(=O)N[C@H](C(=O)N[C@@H](CCCCN)C(=O)NCC(=O)N[C@@H](CCCNC(=N)N)C(=O)N[C@@H](CSC1CC(=O)N(CCCCCCCCCCCC(=O)O)C1=O)C(N)=O)C(C)C` (some centres undefined): the Stability entry in data set [1] was “Stable”. Besides, the Activity in [2] was 6.7e+06 nmol/L; in data set [8] it was 21.9%; in [14], “<=33.5%”; in data set [15] it was 24.9%; in data set [17] it was 2.5 ng/mL. Also, the result in [3], in data set [7], in [9], in data set [10], in data set [11] and in data set [12] was Active. In addition, the result in [13], in [16], in [18], in data set [19], in data set [20] and in data set [21] was Active. Besides, the outcome in data set [23] and in data set [24] was Active. Further, the Time in data set [4] is 15 to 60 min; in [5], 9.7 h; in [6], 11.5 h. Besides, the result in data set [22] was inactive.

(Values after ChEMBL document CHEMBL4219235, “Novel fatty acid chain modified GLP-1 derivatives with prolonged in vivo glucose-lowering ability and balanced glucoregulatory activity” (Bioorg Med Chem, 2018).)
